Measured values: ChEMBL document CHEMBL1154787, “Enaminonitrile in heterocyclic synthesis: synthesis and antimicrobial evaluation of some new pyrazole, isoxazole and pyrimidine derivatives incorporating a benzothiazole moiety” (2009)
In brackets after ≈: the same amount, converted by molar mass.

How the values were obtained:
Format in all cases: functional
Escherichia coli [1] = assay: Antibacterial activity against Escherichia coli after 24-48 hrs by microdilution susceptibility test
Summary of the method: (§1)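 MIC by twofold serial dilution in wells, tested only for compounds giving inhibition zones >10 mm; microbial suspensions at 10⁶ CFU/mL inoculated into wells, incubated at 36 °C for 24–48 h, then MIC read.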

Botrytis fabae = assay: Antifungal activity against Botrytis fabae after 24-48 hrs by microdilution susceptibility test; summary of the method: as §1
Pseudomonas aeruginosa [2] = assay: Antibacterial activity against Pseudomonas aeruginosa assessed as zone of inhibition diameter at 1 mg/mL after 24 hrs […]; conditions: read-out: DIZ
Summary of the method: (§2)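 Agar diffusion: 5 mm sterile filter-paper disks loaded with test compound in DMF (1 mg/mL) placed on agar seeded with the bacterium, in triplicate; DMF alone as control; incubated 37 °C for 24 h; mean inhibition-zone diameter recorded in mm.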

Escherichia coli [3] = assay: Antibacterial activity against Escherichia coli assessed as zone of inhibition diameter at 1 mg/mL after 24 hrs […]; conditions: read-out: DIZ; summary of the method: as §2
Bacillus subtilis [4] = assay: Antibacterial activity against Bacillus subtilis assessed as zone of inhibition diameter at 1 mg/mL after 24 hrs […]; conditions: read-out: DIZ; summary of the method: as §2
Fusarium oxysporum [5] = assay: Antifungal activity against Fusarium oxysporum assessed as zone of inhibition diameter at 1 mg/mL after 48 hrs […]; conditions: read-out: DIZ
Summary of the method: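 Agar diffusion: 5 mm sterile filter-paper disks loaded with test compound in DMF (1 mg/mL) placed on agar seeded with the fungus, in triplicate; DMF alone as control; incubated at 37 °C for fungal plates; mean inhibition-zone diameter recorded in mm.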

Fusarium oxysporum [6] = assay: Antifungal activity against Fusarium oxysporum after 24-48 hrs by microdilution susceptibility test; summary of the method: as §1
Pseudomonas aeruginosa [7] = assay: Antibacterial activity against Pseudomonas aeruginosa after 24-48 hrs by microdilution susceptibility test; summary of the method: as §1
Bacillus subtilis [8] = assay: Antibacterial activity against Bacillus subtilis after 24-48 hrs by microdilution susceptibility test; summary of the method: as §1
Bacillus thuringiensis [9] = assay: Antibacterial activity against Bacillus thuringiensis assessed as zone of inhibition diameter at 1 mg/mL after 24 hrs […]; conditions: read-out: DIZ; summary of the method: as §2
Bacillus thuringiensis [10] = assay: Antibacterial activity against Bacillus thuringiensis after 24-48 hrs by microdilution susceptibility test; summary of the method: as §1

SMILES | MIC (Escherichia coli [1]) [µg/mL] | MIC (Botrytis fabae) [µg/mL] | zone of inhibition at 1000 µg/mL (Pseudomonas aeruginosa [2]) [mm] | zone of inhibition at 1000 µg/mL (Escherichia coli [3]) [mm] | zone of inhibition at 1000 µg/mL (Bacillus subtilis [4]) [mm] | zone of inhibition at 1000 µg/mL (Fusarium oxysporum [5]) [mm] | MIC (Fusarium oxysporum [6]) [µg/mL] | MIC (Pseudomonas aeruginosa [7]) [µg/mL] | MIC (Bacillus subtilis [8]) [µg/mL] | zone of inhibition at 1000 µg/mL (Bacillus thuringiensis [9]) [mm] | MIC (Bacillus thuringiensis [10]) [µg/mL]
Nc1c(C(=O)Nc2nc3ccccc3s2)cnc2nnnn12 | 50 (≈ 160 µM) | 3.12 (≈ 10 µM) | 19 | 19 | 43 | 37 | 6.25 (≈ 20 µM) | 50 (≈ 160 µM) | 3.12 (≈ 10 µM) | 31 | 12.5 (≈ 40 µM)
N#C/C(=C\NNc1ccccc1)C(=O)Nc1nc2ccccc2s1 | 12.5 (≈ 37.3 µM) | 6.25 (≈ 18.6 µM) | 25 | 31 | 13 | 31 | 12.5 (≈ 37.3 µM) | 25 (≈ 74.5 µM) | 100 (≈ 298 µM) | 19 | 50 (≈ 149 µM)
N#Cc1cncn(-c2nc3ccccc3s2)c1=O | 50 (≈ 197 µM) | 12.5 (≈ 49.2 µM) | 19 | 19 | 31 | 19 | 50 (≈ 197 µM) | 50 (≈ 197 µM) | 12.5 (≈ 49.2 µM) | 19 | 50 (≈ 197 µM)
Nc1ncc(C(=O)Nc2nc3ccccc3s2)c(N)n1 | 25 (≈ 87.3 µM) | 3.12 (≈ 10.9 µM) | 19 | 25 | 31 | 37 | 6.25 (≈ 21.8 µM) | 50 (≈ 175 µM) | 12.5 (≈ 43.7 µM) | 25 | 25 (≈ 87.3 µM)
N=c1c(C(=O)Nc2nc3ccccc3s2)cnc2sccn12 | 25 (≈ 76.4 µM) | 12.5 (≈ 38.2 µM) | 37 | 25 | 31 | 25 | 25 (≈ 76.4 µM) | 6.25 (≈ 19.1 µM) | 12.5 (≈ 38.2 µM) | 25 | 25 (≈ 76.4 µM)
Nc1oncc1C(=O)Nc1nc2ccccc2s1 | 50 (≈ 192 µM) | 6.25 (≈ 24 µM) | 19 | 19 | 19 | 25 | 25 (≈ 96.1 µM) | 50 (≈ 192 µM) | 50 (≈ 192 µM) | 25 | 25 (≈ 96.1 µM)
N#C/C(=C/N)C(=O)Nc1nc2ccccc2s1 | 25 (≈ 102 µM) | 6.25 (≈ 25.6 µM) | 13 | 25 | 13 | 31 | 12.5 (≈ 51.2 µM) | 100 (≈ 409 µM) | 100 (≈ 409 µM) | 19 | 50 (≈ 205 µM)
CN(C)/C=C(\C#N)C(=O)Nc1nc2ccccc2s1 | 100 (≈ 367 µM) | 25 (≈ 91.8 µM) | 19 | 13 | 13 | 25 | 25 (≈ 91.8 µM) | 50 (≈ 184 µM) | 100 (≈ 367 µM) | 25 | 25 (≈ 91.8 µM)
NC1=Nc2ccccc2NC=C1C(=O)Nc1nc2ccccc2s1 | 25 (≈ 74.5 µM) | 12.5 (≈ 37.3 µM) | 37 | 25 | 37 | 25 | 25 (≈ 74.5 µM) | 6.25 (≈ 18.6 µM) | 6.25 (≈ 18.6 µM) | 31 | 12.5 (≈ 37.3 µM)
OC(Cn1cncn1)(Cn1cncn1)c1ccc(F)cc1F [FLUCONAZOLE] | – | 3.12 (≈ 10.2 µM) | – | – | – | 43 | 3.12 (≈ 10.2 µM) | – | – | – | –
Nc1[nH]ncc1C(=O)Nc1nc2ccccc2s1 | 12.5 (≈ 48.2 µM) | 3.12 (≈ 12.1 µM) | 31 | 31 | 31 | 37 | 6.25 (≈ 24.1 µM) | 12.5 (≈ 48.2 µM) | 12.5 (≈ 48.2 µM) | 19 | 50 (≈ 193 µM)
CN[C@@H]1[C@H](O[C@H]2[C@H](O[C@H]3[C@H](O)[C@@H](O)[C@H](N=C(N)N)[C@@H](O)[C@@H]3N=C(N)N)O[C@@H](C)[C@]2(O)C=O)O[C@@H](CO)[C@H](O)[C@H]1O [STREPTOMYCIN] | 6.25 (≈ 10.7 µM) | – | 37 | 37 | 43 | – | – | 6.25 (≈ 10.7 µM) | 3.12 (≈ 5.37 µM) | 37 | 6.25 (≈ 10.7 µM)
N#C/C(=C\NN)C(=O)Nc1nc2ccccc2s1 | 25 (≈ 96.4 µM) | 6.25 (≈ 24.1 µM) | 25 | 25 | 13 | 19 | 50 (≈ 193 µM) | 25 (≈ 96.4 µM) | 100 (≈ 386 µM) | 19 | 50 (≈ 193 µM)
O=C(N[C@H](CO)[C@H](O)c1ccc([N+](=O)[O-])cc1)C(Cl)Cl [CHLORAMPHENICOL] | 6.25 (≈ 19.3 µM) | – | 37 | 37 | 37 | – | – | 6.25 (≈ 19.3 µM) | 6.25 (≈ 19.3 µM) | 37 | 6.25 (≈ 19.3 µM)
Nc1c(C(=O)Nc2nc3ccccc3s2)cnn1-c1ccccc1 | 50 (≈ 149 µM) | 12.5 (≈ 37.3 µM) | 19 | 19 | 31 | 19 | 50 (≈ 149 µM) | 50 (≈ 149 µM) | 12.5 (≈ 37.3 µM) | 19 | 50 (≈ 149 µM)
N=c1c(C(=O)Nc2nc3ccccc3s2)cnc2ccccn12 | 12.5 (≈ 38.9 µM) | 6.25 (≈ 19.4 µM) | 19 | 31 | 37 | 25 | 25 (≈ 77.8 µM) | 50 (≈ 156 µM) | 6.25 (≈ 19.4 µM) | 31 | 12.5 (≈ 38.9 µM)
